This passage reports IC50 results from ChEMBL document CHEMBL1145938, “Synthesis and structure-activity relationship of aminobenzophenones. A novel class of p38 MAP kinase inhibitors with high antiinflammatory activity” (J Med Chem, 2003).

Molecules are shown by their SMILES.

The term IC50 denotes the concentration needed to halve the response being measured.

Chain of Mitogen-activated protein kinase 14 (Q16539 whole entry): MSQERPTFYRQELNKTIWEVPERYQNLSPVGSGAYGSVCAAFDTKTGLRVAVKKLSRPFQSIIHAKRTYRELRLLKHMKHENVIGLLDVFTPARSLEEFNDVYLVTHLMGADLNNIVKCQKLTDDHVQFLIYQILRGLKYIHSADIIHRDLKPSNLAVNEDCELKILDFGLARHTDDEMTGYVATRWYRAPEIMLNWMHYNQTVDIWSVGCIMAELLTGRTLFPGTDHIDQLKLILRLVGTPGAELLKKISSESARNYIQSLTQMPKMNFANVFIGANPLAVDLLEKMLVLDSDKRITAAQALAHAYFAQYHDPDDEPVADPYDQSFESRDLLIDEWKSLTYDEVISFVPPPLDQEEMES

The first test concerns the target T1, MAP kinase p38 (Homo sapiens, UniProt O15264+Q15759+Q16539+P53778). The test is described as follows: In vitro inhibition of TNF-alpha release from LPS stimulated human peripheral blood mononuclear cells. The test is classed as functional. In short, it runs like this:
(§1)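 Human PBMC from buffy coats (Lymphoprep), 5×10^5 cells/mL in RPMI1640 with 2% FCS, glutamine, penicillin/streptomycin; 30 min preincubation with compound, then LPS stimulation, 18 h at 37 °C, 5% CO2.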
The molecule `Cc1ccccc1Nc1ccc(C(=O)c2ccccc2C)c(Cl)c1` registered an IC50 of 14 nM.

For the molecule `Cc1ccccc1C(=O)c1ccc(Nc2ccccc2N)cc1`, the IC50 was found to be 47 nM.

Consider `Nc1ccccc1Nc1ccc(C(=O)c2ccccc2)c(Cl)c1`, for which the IC50 is recorded as 214 nM.

As to `Cc1cccc(C(=O)c2ccc(Nc3ccccc3N)cc2)c1`, the IC50 was 467 nM.

The molecule `Cc1ccccc1Cc1ccc(Nc2ccc(F)cc2N)cc1Cl` had an IC50 of over 10000 nM.

Take `Nc1ccccc1Nc1ccc(C(=O)c2ccccc2Br)cc1`: the concentration for half-maximal inhibition (IC50) came to 34 nM.

In turn, `Cc1ccccc1C(=O)c1ccc(Nc2ccccc2N)cc1C` returned an IC50 of 8 nM.

In the case of `O=C(c1ccccc1)c1ccc(Nc2ccccc2)cc1`, the IC50 came to 1349 nM.

Turning to `C=C(c1ccccc1C)c1ccc(Nc2ccccc2N)cc1Cl`, the IC50 is reported as over 10000 nM.

As to `Nc1ccccc1Nc1ccc(C(=O)c2ccccc2-c2ccccc2)cc1`, the IC50 stood at 444 nM.

For `CCNC(=O)Nc1ccccc1Nc1ccc(C(=O)c2ccccc2C)c(Cl)c1`, the half-inhibitory concentration (IC50) is recorded as 3 nM.

A further test concerns the target Mitogen-activated protein kinase 14 (Homo sapiens, UniProt Q16539). Put plainly: In vitro inhibitory activity determined against human mitogen-activated protein kinase p38 alpha.
Take `Cc1ccccc1Nc1ccc(C(=O)c2ccccc2C)c(Cl)c1`: the IC50 amounted to 12 nM.

As for `Cc1ccccc1C(=O)c1ccc(Nc2ccccc2N)cc1`, the IC50 is 29 nM.

Molecule `Nc1ccccc1Nc1ccc(C(=O)c2ccccc2)c(Cl)c1` showed an IC50 of 139 nM.

On to `Cc1cccc(C(=O)c2ccc(Nc3ccccc3N)cc2)c1`, for which the IC50 amounted to 574 nM.

Take `Cc1ccccc1Cc1ccc(Nc2ccc(F)cc2N)cc1Cl`: the IC50 was over 100000 nM.

In the case of `Nc1ccccc1Nc1ccc(C(=O)c2ccccc2Br)cc1`, half-maximal inhibition (IC50) was put at 54 nM.

`Cc1ccccc1C(=O)c1ccc(Nc2ccccc2N)cc1C` came in with an IC50 of 13 nM.

Take `O=C(c1ccccc1)c1ccc(Nc2ccccc2)cc1`: the IC50 came out at 193 nM.

Take `C=C(c1ccccc1C)c1ccc(Nc2ccccc2N)cc1Cl`: inhibition was half-maximal at 1550 nM (IC50).

As for `Nc1ccccc1Nc1ccc(C(=O)c2ccccc2-c2ccccc2)cc1`, half-maximal inhibition (IC50) required 811 nM.

`CCNC(=O)Nc1ccccc1Nc1ccc(C(=O)c2ccccc2C)c(Cl)c1`: the half-maximal inhibitory concentration (IC50) is 21 nM.

The next test concerns the target T1, MAP kinase p38. The test is described as follows: In vitro inhibition of IL1-beta release from LPS stimulated human peripheral blood mononuclear cells. In kind it is functional. In short, it runs like this: as §1
For the molecule `Cc1ccccc1Nc1ccc(C(=O)c2ccccc2C)c(Cl)c1`, the half-maximal inhibitory concentration (IC50) came to 26 nM.

As for `Cc1ccccc1C(=O)c1ccc(Nc2ccccc2N)cc1`, the half-inhibitory concentration (IC50) was found to be 67 nM.

Consider `Nc1ccccc1Nc1ccc(C(=O)c2ccccc2)c(Cl)c1`, for which the IC50 amounted to 437 nM.

The molecule `Cc1cccc(C(=O)c2ccc(Nc3ccccc3N)cc2)c1` yielded an IC50 of 580 nM.

`Cc1ccccc1Cc1ccc(Nc2ccc(F)cc2N)cc1Cl` yielded an IC50 of over 10000 nM.

`Nc1ccccc1Nc1ccc(C(=O)c2ccccc2Br)cc1` registered a half-maximal inhibitory concentration (IC50) of 45 nM.

Molecule `Cc1ccccc1C(=O)c1ccc(Nc2ccccc2N)cc1C` had an IC50 of 22 nM.

In turn, `O=C(c1ccccc1)c1ccc(Nc2ccccc2)cc1` gave an IC50 of 175 nM.

The molecule `C=C(c1ccccc1C)c1ccc(Nc2ccccc2N)cc1Cl` showed an IC50 of over 5000 nM.

Molecule `Nc1ccccc1Nc1ccc(C(=O)c2ccccc2-c2ccccc2)cc1` came in with an IC50 of 483 nM.

As for `CCNC(=O)Nc1ccccc1Nc1ccc(C(=O)c2ccccc2C)c(Cl)c1`, the IC50 is 9 nM.
